In assay [1] the target is T1, Alpha-1B adrenergic receptor (Homo sapiens, UniProt P35368).
T1 sequence (P35368 whole entry): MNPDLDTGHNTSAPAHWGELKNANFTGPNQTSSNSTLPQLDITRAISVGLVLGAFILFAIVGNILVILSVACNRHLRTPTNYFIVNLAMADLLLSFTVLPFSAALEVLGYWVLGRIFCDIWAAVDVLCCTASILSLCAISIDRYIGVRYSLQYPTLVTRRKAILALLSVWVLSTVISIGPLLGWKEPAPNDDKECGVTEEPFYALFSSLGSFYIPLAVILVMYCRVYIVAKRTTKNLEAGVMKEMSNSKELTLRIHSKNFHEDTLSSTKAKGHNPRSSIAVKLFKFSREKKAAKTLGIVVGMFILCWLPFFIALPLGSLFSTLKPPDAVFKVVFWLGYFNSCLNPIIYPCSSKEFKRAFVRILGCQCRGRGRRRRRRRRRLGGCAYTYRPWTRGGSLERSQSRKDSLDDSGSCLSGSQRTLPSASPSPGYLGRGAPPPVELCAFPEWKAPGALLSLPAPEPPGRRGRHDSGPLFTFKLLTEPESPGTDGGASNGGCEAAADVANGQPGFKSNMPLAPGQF
Kind of assay: Inhibition of [3H]-prazosin binding to cloned human Alpha-1B adrenergic receptor in CHO cells (chinese hamster ovary cells). The class given is cell-based. In short, it runs like this:
(§1)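 Membranes from CHO cells expressing cloned human α1a, α1b or α1d subtypes, [3H]prazosin competition binding.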

In assay [2] the target is T2, Alpha-1D adrenergic receptor (Homo sapiens, UniProt P25100).
T2 sequence (P25100 whole entry): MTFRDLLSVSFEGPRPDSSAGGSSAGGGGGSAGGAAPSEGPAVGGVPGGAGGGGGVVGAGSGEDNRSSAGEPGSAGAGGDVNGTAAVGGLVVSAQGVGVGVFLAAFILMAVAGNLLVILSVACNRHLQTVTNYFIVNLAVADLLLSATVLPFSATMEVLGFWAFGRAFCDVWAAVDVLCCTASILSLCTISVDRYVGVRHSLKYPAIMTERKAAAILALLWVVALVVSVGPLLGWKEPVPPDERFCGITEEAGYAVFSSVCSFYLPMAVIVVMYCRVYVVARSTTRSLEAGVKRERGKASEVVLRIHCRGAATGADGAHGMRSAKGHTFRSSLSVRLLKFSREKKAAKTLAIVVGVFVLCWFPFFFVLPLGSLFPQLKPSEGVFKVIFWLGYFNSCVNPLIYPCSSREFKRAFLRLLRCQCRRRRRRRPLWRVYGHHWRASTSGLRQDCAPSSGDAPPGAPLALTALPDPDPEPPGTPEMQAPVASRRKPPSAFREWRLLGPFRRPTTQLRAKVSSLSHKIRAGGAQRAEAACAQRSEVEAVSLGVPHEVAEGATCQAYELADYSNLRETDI
Kind of assay: Inhibition of [3H]-prazosin binding to cloned human Alpha-1D adrenergic receptor in CHO cells (chinese hamster ovary cells). The class given is cell-based. The procedure, abridged:
as §1

Assay [3] addresses T3, Adrenergic receptor alpha-2 (Rattus norvegicus, UniProt P22086+P19328+P22909).
T3 sequence (P22086 whole entry): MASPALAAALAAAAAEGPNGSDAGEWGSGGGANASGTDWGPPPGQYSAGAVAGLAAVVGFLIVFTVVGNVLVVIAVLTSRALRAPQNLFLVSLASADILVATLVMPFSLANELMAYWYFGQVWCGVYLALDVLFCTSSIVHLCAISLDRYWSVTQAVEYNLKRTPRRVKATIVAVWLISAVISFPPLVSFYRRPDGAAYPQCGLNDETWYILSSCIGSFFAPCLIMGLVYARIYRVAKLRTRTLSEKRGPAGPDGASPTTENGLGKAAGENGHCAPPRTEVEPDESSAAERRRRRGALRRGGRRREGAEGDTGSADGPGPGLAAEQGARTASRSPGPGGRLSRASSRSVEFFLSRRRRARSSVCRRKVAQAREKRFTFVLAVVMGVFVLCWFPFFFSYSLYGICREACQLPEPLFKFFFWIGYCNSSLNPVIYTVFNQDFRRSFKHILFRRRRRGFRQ
T3 sequence (P19328 whole entry): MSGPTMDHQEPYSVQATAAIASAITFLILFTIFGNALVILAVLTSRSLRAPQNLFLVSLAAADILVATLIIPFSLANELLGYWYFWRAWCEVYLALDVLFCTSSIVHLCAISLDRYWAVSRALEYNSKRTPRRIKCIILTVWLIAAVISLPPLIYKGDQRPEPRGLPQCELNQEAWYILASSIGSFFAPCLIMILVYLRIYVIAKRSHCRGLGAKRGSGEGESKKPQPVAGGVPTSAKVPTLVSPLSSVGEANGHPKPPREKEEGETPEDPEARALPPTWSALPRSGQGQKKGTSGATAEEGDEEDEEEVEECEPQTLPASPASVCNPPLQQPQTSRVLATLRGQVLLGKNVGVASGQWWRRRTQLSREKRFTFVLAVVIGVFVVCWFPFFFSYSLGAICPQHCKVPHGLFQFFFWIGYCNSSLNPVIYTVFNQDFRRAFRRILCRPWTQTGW
T3 sequence (P22909 whole entry): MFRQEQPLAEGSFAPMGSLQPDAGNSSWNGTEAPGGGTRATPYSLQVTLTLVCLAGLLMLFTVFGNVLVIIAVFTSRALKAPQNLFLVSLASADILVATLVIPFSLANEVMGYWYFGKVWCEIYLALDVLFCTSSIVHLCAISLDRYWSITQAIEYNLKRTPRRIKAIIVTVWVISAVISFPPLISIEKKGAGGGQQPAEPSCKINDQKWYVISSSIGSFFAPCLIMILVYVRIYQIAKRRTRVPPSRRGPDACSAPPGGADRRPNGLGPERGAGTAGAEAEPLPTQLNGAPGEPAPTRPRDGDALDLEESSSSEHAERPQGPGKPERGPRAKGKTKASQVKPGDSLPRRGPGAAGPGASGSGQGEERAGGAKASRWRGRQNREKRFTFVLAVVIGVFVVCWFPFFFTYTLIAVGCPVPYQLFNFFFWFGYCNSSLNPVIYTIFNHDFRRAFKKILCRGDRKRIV
The assay is described as follows: Inhibition of [3H]- rauwolscine binding to alpha-2 adrenergic receptor in membrane of rat cerebral cortex. The format is tissue-based. The procedure, abridged:
(§2)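 Native α2 receptors in rat cerebral cortex membranes, competition binding with [3H]rauwolscine.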

Assay [4] addresses T4, Alpha-1A adrenergic receptor (Rattus norvegicus, UniProt P43140).
T4 sequence (P43140 whole entry): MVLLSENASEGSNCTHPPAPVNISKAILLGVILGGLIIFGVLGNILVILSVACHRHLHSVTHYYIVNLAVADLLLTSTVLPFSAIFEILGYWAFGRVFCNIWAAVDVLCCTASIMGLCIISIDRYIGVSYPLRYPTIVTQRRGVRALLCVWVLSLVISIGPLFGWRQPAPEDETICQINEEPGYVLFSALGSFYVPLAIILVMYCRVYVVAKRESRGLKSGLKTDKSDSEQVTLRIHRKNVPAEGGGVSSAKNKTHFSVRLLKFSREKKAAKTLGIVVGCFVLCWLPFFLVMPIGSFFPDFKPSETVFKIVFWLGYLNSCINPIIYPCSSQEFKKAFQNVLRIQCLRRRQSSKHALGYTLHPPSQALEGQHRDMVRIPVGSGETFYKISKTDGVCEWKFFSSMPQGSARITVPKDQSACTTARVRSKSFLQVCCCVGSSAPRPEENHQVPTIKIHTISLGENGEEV
Kind of assay: Functional Alpha-1A adrenergic receptor antagonistic activity of noradrenaline induced contractions in prostatic portion of rat vas deferens. The format is tissue-based. The following applies: read-out: pA2 (converted). The procedure, abridged:
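Rat vas deferens, prostatic portion. Cumulative noradrenaline concentration-response curves were run with and without antagonist. pA2 came from 6-14 determinations. Where two antagonist concentrations were used and gave similar pA2, antagonism was taken as competitive; otherwise an apparent pA2 was taken at one concentration. Where NO relaxation appeared, 1 µM ODQ was added at least 10 min before the antagonist.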

Assay [5] concerns the target T5, 5-hydroxytryptamine receptor 1A (Homo sapiens, UniProt P08908).
T5 sequence (P08908 whole entry): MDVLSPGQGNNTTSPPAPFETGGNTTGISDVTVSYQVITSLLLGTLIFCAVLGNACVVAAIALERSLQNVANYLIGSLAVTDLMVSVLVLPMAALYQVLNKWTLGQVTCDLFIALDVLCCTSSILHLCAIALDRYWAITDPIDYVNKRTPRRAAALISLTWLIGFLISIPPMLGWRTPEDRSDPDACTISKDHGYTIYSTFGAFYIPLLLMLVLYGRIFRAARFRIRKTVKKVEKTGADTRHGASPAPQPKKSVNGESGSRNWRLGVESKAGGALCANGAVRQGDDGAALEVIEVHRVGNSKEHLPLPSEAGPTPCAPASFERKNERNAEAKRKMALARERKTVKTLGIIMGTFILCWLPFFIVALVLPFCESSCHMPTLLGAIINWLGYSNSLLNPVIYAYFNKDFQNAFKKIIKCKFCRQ
The assay is described as follows: Inhibition of [3H]8-OH-DPAT binding to 5-hydroxytryptamine 1A receptor serotonergic receptor in human HeLa cells. The format is cell-based. In short, it runs like this: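 Membranes from HeLa cells expressing the cloned human 5-HT1A receptor, [3H]-8-OH-DPAT competition binding.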

The target of assay [6] is T6, Alpha-1A adrenergic receptor (Homo sapiens, UniProt P35348).
T6 sequence (P35348 whole entry): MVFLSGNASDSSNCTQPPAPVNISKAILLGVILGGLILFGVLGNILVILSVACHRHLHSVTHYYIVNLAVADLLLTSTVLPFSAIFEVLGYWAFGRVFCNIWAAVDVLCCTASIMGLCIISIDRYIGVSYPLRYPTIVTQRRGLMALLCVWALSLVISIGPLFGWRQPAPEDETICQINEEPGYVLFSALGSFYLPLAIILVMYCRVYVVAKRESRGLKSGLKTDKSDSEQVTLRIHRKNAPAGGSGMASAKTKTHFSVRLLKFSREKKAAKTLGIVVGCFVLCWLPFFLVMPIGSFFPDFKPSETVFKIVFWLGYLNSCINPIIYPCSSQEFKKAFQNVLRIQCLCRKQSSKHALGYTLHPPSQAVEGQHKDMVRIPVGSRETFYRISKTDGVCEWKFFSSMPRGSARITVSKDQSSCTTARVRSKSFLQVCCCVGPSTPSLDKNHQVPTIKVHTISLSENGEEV
Kind of assay: Inhibition of [3H]prazosin binding to cloned human Alpha-1A adrenergic receptor in CHO cells (chinese hamster ovary cells). The class given is cell-based. In short, it runs like this:
as §1

Assay [7] can be described thus: Thiol induced NO generation, through griess reaction expressed as % NO2- in presence of 5*10e-4 M L-cysteine. The procedure, abridged:
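Compound in DMSO diluted to 10^-4 M final in 1:1 v/v 50 mM phosphate buffer (pH 7.4)/MeOH containing 5 × 10^-4 M L-cysteine. Held 1 h at 37 °C, then treated with Griess reagent. Nitrite reported as % NO2- (mol/mol).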
In general terms: Nitrite, measured by Griess reagent, commonly stands in for NO production.

For assay [8], the target named is T3, Adrenergic receptor alpha-2. Kind of assay: Inhibition of [3H]- rauwolscine binding to alpha-2 adrenergic receptor in rat cerebral cortex. The format is tissue-based. In short, it runs like this: as §2
The target in assay [9] is T1, Alpha-1B adrenergic receptor. Kind of assay: Inhibition of [3H]prazosin binding to cloned human Alpha-1B adrenergic receptor in CHO cells (chinese hamster ovary cells). The class given is cell-based. The procedure, abridged:
as §1

The record followed here is ChEMBL document CHEMBL1145061, “New potential uroselective NO-donor alpha1-antagonists” (J Med Chem, 2003).

pKi: −log10 of the molar value. A value given as a limit tells only on which side of the number the result lay.

Consider `Cc1c(-c2ccccc2)oc2c(C(=O)NCCCN3CCN(c4ccccc4OCc4no[n+]([O-])c4C#N)CC3)cccc2c1=O`, for which the pKi (commonly the negative decadic logarithm of the Ki, by convention in mol/L) in [1] was 8.19; in [2] it was 8.41; in assay [5] it was 8.66; in [6], 9.14. Further, in [3], the Ki – broadly, a measure of affinity in units of concentration, obtained from inhibition or displacement – was determined as 81.1 nM. Further, the Kb in assay [4] was 34.7 nM. Moreover, in assay [7], the NO2- (mol/mol) came out at 32.3%.

Regarding `Cc1c(-c2ccccc2)oc2c(C(=O)NCCCN3CCN(c4ccccc4OCc4no[n+]([O-])c4C(N)=O)CC3)cccc2c1=O`, the pKi in assay [1] was 7.80; in assay [2], 7.69; in assay [5], 8.92; in assay [6], 8.74. Besides, the Ki in assay [3] is given as 359 nM. For the same molecule, the Kb in [4] was 10.7 nM. In addition, the NO2- (mol/mol) in assay [7] was found to be 5.28%.

`COc1ccccc1N1CCN(CCCNC(=O)c2cccc3c(=O)c(C)c(-c4ccccc4)oc23)CC1` [UPIDOSIN]: the Kb in assay [4] was 3.8 nM. In assay [8], this molecule showed an inhibitory constant (Ki) of 33.3 nM.

As for `Cc1c(-c2ccccc2)oc2c(C(=O)NCCCN3CCN(c4ccccc4OCCCO[N+](=O)[O-])CC3)cccc2c1=O`, the negative-log Ki (pKi) in [1] was 8.92; in assay [2] it was 8.46; in assay [5] it was 8.14; in assay [6] it was 10.03. In addition, in assay [3], the Ki was found to be 81.8 nM. Besides, the Kb in assay [4] is 2.29 nM. The NO2- (mol/mol) in assay [7] was under 1%.

With `Cc1c(-c2ccccc2)oc2c(C(=O)NCCCN3CCN(c4ccccc4OCc4no[n+]([O-])c4C)CC3)cccc2c1=O`, the pKi in [2] was 8.38; in assay [9] it was 8.33; in assay [5], 8.80; in assay [6], 9.80. The same molecule returned a Ki in [3] of 53.5 nM. For the same molecule, the Kb in assay [4] is 6.17 nM. In addition, the NO2- (mol/mol) in assay [7] turned out to be 1.11%.
